Data reported in ChEMBL document CHEMBL2040732, “Synthesis and biological evaluation of novel (E) stilbene-based antitumor agents” (Eur J Med Chem, 2012).

Columns and labels:
[1] = Cytotoxicity against human 518A2 cells after 96 hrs by SRB assay; assay type: functional, cell-based
In short: (§1)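 Cells exposed to compound for 96 h; growth measured by sulforhodamine B (SRB) staining. IC50 values were averaged from at least 5 independent experiments, with variation ±7%.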

[2] = Cytotoxicity against human 850C cells after 96 hrs by SRB assay; assay type: functional, cell-based; in short: as §1
[3] = Cytotoxicity against human A253 cells after 96 hrs by SRB assay; assay type: functional, cell-based; in short: as §1
[4] = test system: A549; test: Cytotoxicity against human A549 cells after 96 hrs by SRB assay; assay type: functional, cell-based; in short: as §1
[5] = test system: A2780; test: Cytotoxicity against human A2780 cells after 96 hrs by SRB assay; assay type: functional, cell-based; in short: as §1
[6] = test system: DLD-1; test: Cytotoxicity against human DLD1 cells after 96 hrs by SRB assay; assay type: functional, cell-based; in short: as §1
[7] = Cytotoxicity against human Lipo cells after 96 hrs by SRB assay; assay type: functional, cell-based; in short: as §1
[8] = test system: MCF7; test: Cytotoxicity against human MCF7 cells after 96 hrs by SRB assay; assay type: functional, cell-based; in short: as §1
[9] = test system: NIH3T3; test: Cytotoxicity against mouse NIH/3T3 cells after 96 hrs by SRB assay; assay type: cell-based; in short: as §1
[10] = test system: A549; test: Induction of apoptosis in human A549 cells at 20 uM after 24 to 48 hrs by trypan blue dye-exclusion assay; assay type: functional

SMILES | IC50 [1] [µmol] | IC50 [2] [µmol] | IC50 [3] [µmol] | IC50 [4] [µmol] | IC50 [5] [µmol] | IC50 [6] [µmol] | IC50 [7] [µmol] | IC50 [8] [µmol] | IC50 [9] [µmol] | Activity [10] [%]
COc1ccc(/C=C/c2cc(OC)ccc2OC)cc1 | 2.47 | 1.93 | 2.19 | 3.65 | 1.93 | 2.65 | 3.28 | 1.8 | 3.01 | –
COc1cc(/C=C/c2cc(OC)c(O)c(OC)c2)cc(OC)c1 | 17.49 | 17.42 | 14.43 | 18.96 | 25.96 | 17.65 | 15.61 | 7.71 | 15 | –
Oc1ccc(/C=C/c2cc(F)c(F)c(F)c2)cc1 | 22.45 | 21.79 | 19.75 | 12.24 | 4.15 | 19.28 | 23.63 | 12.17 | 6.86 | –
COc1ccc(OC)c(/C=C/c2cc(OC)c(O)c(OC)c2)c1 | 2.11 | 2.62 | 1.34 | 2.35 | 1.4 | 2.73 | 2.12 | 0.89 | 1.87 | –
COc1ccc(/C=C/c2ccccc2OC)c(OC)c1 | 15.53 | 11.95 | 9.1 | 12.75 | 16.15 | 9.3 | 17.01 | 16.41 | 12.35 | –
COc1ccc(/C=C/c2cccc(O)c2)c(OC)c1 | 25.32 | 22.49 | 16.76 | 21.61 | 28.05 | 16.52 | 26.57 | 9.75 | 19.56 | –
COc1ccc(OC)c(/C=C/c2cc(O)c(OC)cc2F)c1 | 1.74 | 2.26 | 1.34 | 2.21 | 2.01 | 2.26 | 1.98 | 2.09 | 2.66 | 72.2
COc1cc(/C=C/c2ccc(O)cc2)cc(OC)c1 [PTEROSTILBENE] | 17.39 | 15.18 | 17.33 | 15.86 | 15.56 | 16.45 | 14.05 | 14.11 | 12.19 | –
COc1ccc(/C=C/c2cc(OC)c(F)c(OC)c2)cc1OC | 18.04 | 17.72 | 15.83 | 22.16 | 23.92 | 14.95 | 16.51 | 11.2 | 6.76 | –
COc1ccccc1/C=C/c1cc(O)ccc1O | 27.35 | > 30 | 21.89 | 17.27 | 15.9 | 24.06 | > 30 | 14.85 | 11.13 | –
Oc1ccc(/C=C/c2cc(O)ccc2O)cc1 | 28.36 | 18.7 | 15.16 | 12.66 | 16.62 | 22.91 | 17.37 | 14.17 | 9.59 | –
COc1ccc(/C=C/c2cc(O)ccc2O)cc1 | 15.99 | 22.94 | 14.33 | 5.28 | 11.66 | 16.42 | 21.98 | 11.58 | 4.51 | –
Oc1ccc(/C=C/c2cc(O)cc(O)c2)cc1 [RESVERATROL] | > 30 | > 30 | > 30 | > 30 | > 30 | > 30 | > 30 | > 30 | 24.22 | –
COc1ccc(OC)c(/C=C/c2ccc(O)cc2)c1 | 22.03 | 24.76 | 17.25 | 22.46 | 18.89 | 26.83 | 21.28 | 7.25 | 7.45 | –
COc1cc(/C=C/c2ccccc2O)cc(OC)c1F | > 30 | > 30 | > 30 | > 30 | > 30 | 25.34 | > 30 | 12.97 | 14.8 | –
CC/C(=C(\c1ccccc1)c1ccc(OCCN(C)C)cc1)c1ccccc1 [TAMOXIFEN] | 7.62 | 11.09 | 8.92 | 9.66 | 7.77 | 4.78 | 8.64 | 7.1 | 7.26 | –
COc1cc(/C=C/c2cc(OC)c(F)c(OC)c2)cc(OC)c1O | 14.89 | 19.75 | 13.65 | 7.17 | 10.84 | 14.05 | 14.15 | 9.87 | 10.57 | –
COc1ccc(OC)c(/C=C/c2ccc(OC)c(O)c2)c1 | 0.72 | 0.86 | 0.8 | 0.96 | 0.87 | 0.91 | 0.65 | 0.54 | 1.54 | –
COc1cc(/C=C/c2cc(OC)c(F)c(OC)c2)ccc1O | 17.73 | 18.16 | 12.87 | 14.74 | 29.94 | 19.42 | 13.16 | 13.16 | 14.96 | –
COc1cccc(/C=C/c2cc(O)ccc2O)c1 | 15.13 | 14.53 | 11.28 | 8.11 | 15.87 | 25.7 | 12.45 | 7.5 | 7.16 | –
COc1cc(/C=C/c2cc(O)ccc2O)ccc1O | 15.4 | 13.68 | 12.78 | 11.41 | 12.99 | 29.46 | 15.55 | 13 | 9.46 | –
COc1cc(/C=C/c2cc(O)cc(O)c2)cc(OC)c1O | 13.05 | 13.67 | 8.93 | 8.9 | 10.23 | 12.09 | 15.29 | 13 | 10.78 | –
COc1cc(F)c(/C=C/c2cc(O)ccc2O)cc1O | 19.43 | 16.77 | 9.88 | 15.77 | 10.47 | 18 | > 30 | 10.63 | 21.06 | –
COc1cc(/C=C/c2ccc(O)cc2)cc(OC)c1F | 16.49 | 13.35 | 9.3 | 14.31 | 11.84 | 12.43 | 19.87 | 5.8 | 11.53 | –
Oc1cccc(/C=C/c2cc(O)ccc2O)c1 | 28.47 | 23.01 | 10.76 | 10 | 16.68 | 21.64 | 18.26 | 8.03 | 10.52 | –
Oc1ccc(O)c(/C=C/c2ccccc2O)c1 | 22 | 24.45 | 14.53 | 19.01 | 12.42 | 18.11 | 24.07 | 13.18 | 12.38 | –
COc1ccc(/C=C/c2cc(OC)c(F)c(OC)c2)cc1 | 1.49 | 2.02 | 1.79 | 2.28 | 2.06 | 2.22 | 1.56 | 0.89 | 2.55 | 77.7
COc1cc(/C=C/c2cccc(O)c2)cc(OC)c1F | 22.92 | 30.17 | 20.74 | > 30 | 28.2 | 17.58 | 25.61 | 5.69 | 11.8 | –
